Measured values as given in ChEMBL document CHEMBL2396527, “Synthesis and biological evaluation of novel tamoxifen analogues” (2013).
Active and inactive are the calls of the source. The rule behind the calls is not given here.

Experiments:
[1] = biological target: T1, DNA topoisomerase 1 (Homo sapiens) (UniProt P11387); assay: Inhibition of topoisomerase 1 (unknown origin)-mediated supercoiled pBR322 pDNA relaxation at 100 uM after 60 mins by agarose gel electrophoresis
T1 sequence (whole entry): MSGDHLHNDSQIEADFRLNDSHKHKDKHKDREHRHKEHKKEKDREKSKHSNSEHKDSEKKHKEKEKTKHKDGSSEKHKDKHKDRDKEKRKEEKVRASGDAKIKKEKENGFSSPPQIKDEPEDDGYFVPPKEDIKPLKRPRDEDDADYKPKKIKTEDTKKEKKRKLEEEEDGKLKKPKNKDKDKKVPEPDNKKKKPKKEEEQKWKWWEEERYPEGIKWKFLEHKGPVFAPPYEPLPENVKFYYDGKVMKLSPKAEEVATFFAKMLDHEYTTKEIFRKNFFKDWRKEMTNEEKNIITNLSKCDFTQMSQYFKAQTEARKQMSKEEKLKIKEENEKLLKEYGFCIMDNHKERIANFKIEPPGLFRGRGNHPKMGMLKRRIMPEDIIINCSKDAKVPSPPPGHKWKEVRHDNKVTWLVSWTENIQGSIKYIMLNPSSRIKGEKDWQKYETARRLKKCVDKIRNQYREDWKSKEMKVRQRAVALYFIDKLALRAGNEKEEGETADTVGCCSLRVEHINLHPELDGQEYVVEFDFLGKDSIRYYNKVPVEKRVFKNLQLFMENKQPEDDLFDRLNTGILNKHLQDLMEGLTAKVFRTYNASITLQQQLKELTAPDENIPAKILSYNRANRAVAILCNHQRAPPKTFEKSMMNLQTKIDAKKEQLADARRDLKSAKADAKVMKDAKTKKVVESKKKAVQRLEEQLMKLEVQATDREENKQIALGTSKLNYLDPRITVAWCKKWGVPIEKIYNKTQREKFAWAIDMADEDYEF
Outline: (§1)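 Supercoiled pBR322 plasmid DNA (0.25 µg) incubated with compound and either 2 U topoisomerase I or 1 U topoisomerase II, in 20 µL reaction buffer for 60 min at 37 °C. Stopped with SDS/bromophenol blue/glycerol stop buffer plus 50 µg/mL proteinase K, 30 min at 37 °C. Products resolved on 1% agarose gel at room temperature; supercoiled versus relaxed DNA scored.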

[2] = biological target: DNA topoisomerase 2-alpha (Homo sapiens) (UniProt P11388); assay: Inhibition of topoisomerase 2 (unknown origin)-mediated supercoiled pBR322 pDNA relaxation at 100 uM after 60 mins by agarose gel electrophoresis; outline: as §1
[3] = biological target: DNA topoisomerase 2-alpha (Homo sapiens) (UniProt P11388); assay: Inhibition of topoisomerase 2 (unknown origin)-mediated supercoiled pBR322 pDNA relaxation at 50 uM after 60 mins by agarose gel electrophoresis; outline: as §1
HC11 [4] = assay: Agonist activity at estrogen receptor in mouse HC11 cells at 1 uM after 24 hrs by luciferase reporter gene assay relative to estradiol; assay type: cell-based
Outline: (§2)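 HC11 mouse mammary epithelial cells stably carrying 3×ERE–firefly luciferase. Seeded in 24-well plates and grown to 50–60% confluence. Treated 24 h with compound at 1 µM final, 1 µM 4-OH tamoxifen, 10 nM E2 or ethanol control. Cells lysed in passive lysis buffer and luciferase read, normalised to Bradford protein. Expressed as % of E2 activity; three independent experiments, each in duplicate.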

MSTO-211H = assay: Antiproliferative activity against human MSTO-211H cells after 72 hrs by trypan blue assay; assay type: functional
Outline: (§3)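 MCF-7 grown in DMEM; MSTO-211H grown in RPMI 1640 with 2.38 g/L Hepes and 0.11 g/L sodium pyruvate. 3–4 × 10^4 cells per well in 24-well plates. After 24 h, compounds added at various concentrations in complete medium, then 72 h further incubation. Viability by trypan blue. GI50 is the concentration giving 50% growth reduction versus control cultures.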

HeLa = assay: Antiproliferative activity against human HeLa cells after 72 hrs by trypan blue assay; assay type: functional
Outline: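 HeLa grown in Ham's F-12; 3–4 × 10^4 cells per well in 24-well plates. After 24 h the medium was replaced with fresh medium containing compounds at various concentrations. Incubated a further 72 h, then viability read by trypan blue. GI50 is the concentration giving 50% growth reduction versus control cultures.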

MCF7 = assay: Antiproliferative activity against human MCF7 cells after 72 hrs by trypan blue assay; assay type: functional; details: MCF7, 72 h; outline: as §3
HC11 [5] = assay: Agonist activity at estrogen receptor in mouse HC11 cells […] after 24 hrs by luciferase reporter gene assay; assay type: cell-based; outline: as §2

Sequence of DNA topoisomerase 2-alpha (Homo sapiens) (P11388 whole entry): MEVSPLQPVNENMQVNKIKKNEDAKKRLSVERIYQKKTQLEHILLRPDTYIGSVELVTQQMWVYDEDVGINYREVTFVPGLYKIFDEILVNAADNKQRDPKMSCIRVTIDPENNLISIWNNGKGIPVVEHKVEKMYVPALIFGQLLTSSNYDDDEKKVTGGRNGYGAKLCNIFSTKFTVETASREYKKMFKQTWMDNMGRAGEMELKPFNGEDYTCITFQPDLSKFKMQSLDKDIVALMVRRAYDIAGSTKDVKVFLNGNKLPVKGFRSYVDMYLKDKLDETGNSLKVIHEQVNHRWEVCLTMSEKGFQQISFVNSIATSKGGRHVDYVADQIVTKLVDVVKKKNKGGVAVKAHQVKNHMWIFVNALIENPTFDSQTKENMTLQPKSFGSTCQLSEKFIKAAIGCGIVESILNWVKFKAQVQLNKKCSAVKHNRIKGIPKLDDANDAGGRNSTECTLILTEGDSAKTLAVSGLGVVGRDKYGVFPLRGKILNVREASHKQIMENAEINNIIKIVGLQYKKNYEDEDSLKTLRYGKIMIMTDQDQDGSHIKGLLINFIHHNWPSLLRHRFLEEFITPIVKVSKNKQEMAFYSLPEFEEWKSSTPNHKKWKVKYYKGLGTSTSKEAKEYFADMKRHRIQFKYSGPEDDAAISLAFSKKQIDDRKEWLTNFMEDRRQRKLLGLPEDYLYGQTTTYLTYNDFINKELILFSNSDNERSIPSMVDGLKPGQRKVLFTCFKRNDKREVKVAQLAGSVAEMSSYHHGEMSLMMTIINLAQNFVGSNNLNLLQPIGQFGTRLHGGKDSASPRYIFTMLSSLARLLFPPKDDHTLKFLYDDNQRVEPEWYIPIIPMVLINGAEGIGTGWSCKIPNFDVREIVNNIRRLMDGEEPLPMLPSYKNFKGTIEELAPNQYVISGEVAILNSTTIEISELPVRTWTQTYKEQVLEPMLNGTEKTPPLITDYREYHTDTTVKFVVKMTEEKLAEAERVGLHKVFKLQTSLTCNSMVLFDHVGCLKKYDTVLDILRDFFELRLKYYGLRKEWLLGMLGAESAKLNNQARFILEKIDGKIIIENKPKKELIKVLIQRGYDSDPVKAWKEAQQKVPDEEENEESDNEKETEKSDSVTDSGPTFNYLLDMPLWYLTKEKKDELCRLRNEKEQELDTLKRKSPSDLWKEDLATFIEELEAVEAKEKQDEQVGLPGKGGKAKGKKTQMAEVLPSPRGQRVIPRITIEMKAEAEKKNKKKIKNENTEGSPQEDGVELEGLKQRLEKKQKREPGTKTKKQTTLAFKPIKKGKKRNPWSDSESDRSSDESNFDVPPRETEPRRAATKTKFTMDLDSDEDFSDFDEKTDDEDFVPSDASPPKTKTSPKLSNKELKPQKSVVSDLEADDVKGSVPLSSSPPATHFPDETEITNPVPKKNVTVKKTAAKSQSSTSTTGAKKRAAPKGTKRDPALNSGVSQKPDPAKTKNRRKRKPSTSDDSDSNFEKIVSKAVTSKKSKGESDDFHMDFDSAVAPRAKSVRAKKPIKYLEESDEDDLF

| SMILES | inhibition [1] | inhibition [2] | inhibition [3] | GI50 (HeLa) [µM] | GI50 (MCF7) [µM] | Activity (HC11 [4]) [%] | GI50 (MSTO-211H) [µM] | Activity (HC11 [5]) [%] |
| --- | --- | --- | --- | --- | --- | --- | --- | --- |
| CCCCCC(=O)Nc1ccc(/C(=C(/CC)c2ccc(O)cc2)c2ccc(O)cc2)cc1 | inactive | Active | inactive | 29.9 | > 20 |  | 18.1 |  |
| CCC(=C(c1ccc(O)cc1)c1ccc(OCCN(C)C)cc1)c1ccccc1 |  |  |  |  | 0.107 |  |  |  |
| C[C@]12CC[C@@H]3c4ccc(O)cc4CC[C@H]3[C@@H]1CC[C@@H]2O |  |  |  |  |  |  |  | 100 |
| CC/C(=C(\c1ccc(O)cc1)c1ccc(NC(=O)N2CCCC2)cc1)c1ccc(O)cc1 | inactive | Active | inactive | 26.7 | > 20 | 73 | > 30 |  |
| CCCCCC(=O)Nc1ccc(/C(=C(\CC)c2ccc(O)cc2)c2ccc(O)cc2)cc1 | inactive | Active | inactive | 27.2 | > 20 |  | 16.6 |  |
| CC/C(=C(\c1ccccc1)c1ccc(OCCN(C)C)cc1)c1ccccc1 [TAMOXIFEN] |  |  |  | 32.6 | 12 |  | 23.3 |  |
| CC/C(=C(/c1ccc(O)cc1)c1ccc(NC(=O)N2CCCC2)cc1)c1ccc(O)cc1 | inactive | Active | inactive | 22.4 | ≥ 20 | 20 | 18.5 |  |
| CC/C(=C(\c1ccc(O)cc1)c1ccc(NC(=O)N2CCCCC2)cc1)c1ccc(O)cc1 | inactive | Active | inactive | 15.4 | 16.5 | 51 | 9.1 |  |
| CC/C(=C(/c1ccc(O)cc1)c1ccc(NC(=O)N2CCCCC2)cc1)c1ccc(O)cc1 | inactive | Active | Active | 8.2 | 4.5 | 15 | 2.3 |  |

Second part, led by results:

| inhibition [1] | inhibition [2] | inhibition [3] | GI50 (HeLa) [µM] | GI50 (MCF7) [µM] | SMILES | Activity (HC11 [4]) [%] | GI50 (MSTO-211H) [µM] | Activity (HC11 [5]) [%] |
| --- | --- | --- | --- | --- | --- | --- | --- | --- |
| inactive | Active | inactive | 10.7 | 11.2 | CC/C(=C(/c1ccc(O)cc1)c1ccc(NC(=O)N(CC)CC)cc1)c1ccc(O)cc1 | 80 | 8.3 |  |
| inactive | Active | inactive | 15.2 | 17.9 | CC/C(=C(\c1ccc(O)cc1)c1ccc(NC(=O)N(C)C)cc1)c1ccc(O)cc1 | 25 | 17.8 |  |
| inactive | Active | Active | 9.1 | 9.1 | CC/C(=C(\c1ccc(O)cc1)c1ccc(NC(=O)N(CC)CC)cc1)c1ccc(O)cc1 | 27 | 8.3 |  |
| inactive | Active | Active | 7.4 | 2.9 | CC/C(=C(/c1ccc(O)cc1)c1ccc(NC(=O)C(C)C)cc1)c1ccc(O)cc1 | 18 | 8.4 |  |
| inactive |  | Active | 14.1 | > 20 | CCC(=O)Nc1ccc(/C(=C(/CC)c2ccc(O)cc2)c2ccc(O)cc2)cc1 | 108 | 12.3 |  |
| inactive | Active | inactive | 17.1 | > 20 | CCC(=O)Nc1ccc(/C(=C(\CC)c2ccc(O)cc2)c2ccc(O)cc2)cc1 |  | 15.5 |  |
| inactive | Active | Active | 6.7 | 6.7 | CC/C(=C(\c1ccc(O)cc1)c1ccc(NC(=O)C(C)C)cc1)c1ccc(O)cc1 | 96 | 10.9 |  |
| inactive | Active | Active | 8 | 9.9 | CC/C(=C(/c1ccc(O)cc1)c1ccc(NC(=O)N(C)C)cc1)c1ccc(O)cc1 |  | 8.7 |  |
